# Source: PubChem BioAssay
# TCR CD3 inh = human TCR-CD3 binding inhibition; TAMRA-labeled TCR probe fluorescence, biochemical; inhibition, % at 9.4 µM; hit rate 0.37% among 360,000; in the data active means inhibition above about 19%;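 further: recombinant mutant TCR 2C K166C tagged with TAMRA read by polarization; 0% = receptor in buffer alone and 100% = receptor with positive control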
# SIAE primary = human SIAE inhibition, primary screen | SIAE FP-Rh probe binding, fluorescence polarization | inhibition, % at 9.66 µM | hit rate 0.69% among 370,000 | AID 1053197;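 active means inhibition above a cutoff: mean of compounds within the control limits plus 3 SD of those, cut at about 17% in these data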;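 further: 0% = plate median of compound wells and 100% = probe without SIAE protein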
# mABHD4 FP = ABHD4 (mouse) inhibition, primary FP screen; purified mABHD4, FP-Rh probe fluorescence polarization; inhibition, % at 8.92 µM; hit rate 0.54% among 370,000; AID 720543;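 active means inhibition exceeding the mean over every tested compound plus 3 SD, cut at about 30% in these data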;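 further: 0% = plate median of compound wells and 100% = S159A mutant with DMSO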
# Target sequence (Q8VD66 whole entry, looked up): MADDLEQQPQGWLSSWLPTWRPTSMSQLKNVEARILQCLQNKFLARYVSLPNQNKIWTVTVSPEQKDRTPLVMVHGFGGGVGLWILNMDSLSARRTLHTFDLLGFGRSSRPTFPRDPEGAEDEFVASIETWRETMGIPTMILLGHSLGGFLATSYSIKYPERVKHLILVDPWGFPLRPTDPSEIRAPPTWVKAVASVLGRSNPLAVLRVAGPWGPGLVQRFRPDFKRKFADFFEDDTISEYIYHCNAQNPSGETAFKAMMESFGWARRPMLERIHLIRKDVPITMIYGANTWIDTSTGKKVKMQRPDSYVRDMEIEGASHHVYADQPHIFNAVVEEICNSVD
#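 system = mouse ABHD4 enzyme, wild type | medium = HEPES pH 7.0, NaCl, Pluronic buffer | also added = FP-Rh probe | incubation = Enzyme–compound pre-incubation 45 min, then probe 60 min, both 25 °C | technique = fluorescence polarization, excitation 525 nm, emission 598 nm, BODIPY TMR filters | controls = S159A mutant high control, sample median low control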
# PRMT1 inh = PRMT1 (human) inhibition, primary screen; Q99873; recombinant PRMT1, activity-based probe fluorescence polarization; inhibition, % at 2.79 µM; hit rate 1.3% among 370,000;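 active means inhibition above about 21% made by adding two undisclosed values, limit read from the data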
# HTRA1 inhibitor = blocks human HTRA1 serine peptidase | Q92743 | recombinant HTRA1, FP-rhodamine activity-based probe, fluorescence polarization | inhibition, % at 5.96 µM | hit rate 0.5% among 340,000; in the data active means inhibition above about 36%;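 further: 0% = enzyme with DMSO and 100% = wells lacking enzyme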
# mABHD4 conf = ABHD4 (mouse) inhibition, FP confirmation; shares compounds with mABHD4 FP; inhibition, % at 8.92 µM; hit rate 55% among 1,800; purified mABHD4, FP-Rh probe fluorescence polarization;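 active means mean inhibition across replicates above the hit cutoff set in the primary screen, cut at about 30% in these data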;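 further: 0% = wild-type ABHD4 with DMSO and 100% = catalytically dead S159A mutant with DMSO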
# SIAE inh conf = confirmation of human SIAE inhibitors; shares compounds with SIAE primary; SIAE FP-Rh activity-based probe, fluorescence polarization; inhibition, % at 9.66 µM; hit rate 13% among 2,300;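 active means mean inhibition of the replicates above the hit cutoff set in the primary screen, cut at about 17% in these data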;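 further: 0% = SIAE with DMSO and probe and 100% = probe without SIAE; inhibitors lower polarization as more probe stays unbound to SIAE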
# * = called active by the depositor; x = not tested or not shown. Only some compounds are listed: those with a hit (about 2.6% of all), similar ones and a draw of the others.
SMILES,TCR CD3 inh,SIAE primary,mABHD4 FP,PRMT1 inh,HTRA1 inhibitor,SIAE inh conf,others
Nc1c(-c2ccc(C(F)(F)F)cc2)nc2ncccn12,1,12,38*,1,x,x,mABHD4 conf=10
COc1ccc2[nH]c3c(C)c4ccncc4c(C)c3c2c1,-5,21*,32*,-5,22,20*,mABHD4 conf=57*
CCN(CC)c1ccc(NC(=O)c2ccc3c(c2)OCO3)c(C)c1,2,20*,3,-5,1,-5,
Cn1c(CNc2ccccc2O)nc2ccccc21,4,19*,31*,0,19,10,mABHD4 conf=10
COc1cccc(NC(=O)CN(C)C(=O)C2=COCCO2)c1,-9,18*,0,-1,-5,4,
CCOc1ccc(-c2nc(CSCC(=O)NC3CCC3)c(C)o2)cc1,x,2,1,2,x,x,
O=C(O)C1=C(C2CCCCC2)C(=O)c2ccccc21,0,3,0,1,6,x,
COc1cc(/C=N/NC(=O)C(Cc2c[nH]c3ccccc23)NC(=O)OCC(C)C)cc([N+](=O)[O-])c1O (stereo not given),-2,55*,36*,10,27,44*,mABHD4 conf=49*
Brc1ccc(-c2ccc(/C=N/Nc3nc4ccccc4[nH]3)o2)cc1,-1,19*,32*,4,10,34*,mABHD4 conf=59*
C[C@@H]1/C=C/CC(=O)N[C@H](c2ccc3ccccc3c2)[C@H](C)/C=C/CC(=O)N[C@@H]1c1ccc2ccccc2c1,x,-12,-30,6,x,x,
Oc1ccc(CN2CCN(Cc3ccccc3)CC2)c2cccnc12,-3,5,8,3,28,x,
O=C(Nc1cc(S(=O)(=O)N2CCOCC2)ccc1N1CCCCC1)c1cc(-c2ccccn2)nc2ccccc12,-3,18*,-1,11,-2,9,
Cc1ccc(-n2c(SC/C=C/c3ccccc3)nnc2-c2cccs2)cc1,x,-5,-12,1,x,x,
CC(=O)c1ccc(Sc2ccccc2N)c([N+](=O)[O-])c1,-1,7,4,2,x,x,
O=C(O)c1cccc(N/N=C/c2cc(Br)cc(Br)c2O)c1,14,31*,56*,5,-1,3,mABHD4 conf=80*
O=C(Cc1cccs1)N/N=C/C=C\c1ccco1,14,6,21,11,14,x,
CC(=O)N(C)c1ccc(N=Cc2cc3c(cc2[N+](=O)[O-])OCO3)cc1,8,13,28,-1,10,x,
Cc1ccccc1NC(=O)C1CCCN1S(=O)(=O)c1cccnc1 (stereo not given),x,-2,5,-2,x,x,
Cc1csc(N/N=C/c2ccc(O)c([N+](=O)[O-])c2)n1,13,17*,50*,48*,20,-3,mABHD4 conf=83*
CCNC(=O)N(C)[C@H]1C[C@H]2c3[nH]c4c(-c5ccc6c(c5)OCO6)cccc4c3CCN2C(=O)[C@H]1[C@H](C)O,-3,-7,1,7,x,x,
O=C(NC(=S)Nc1cccc2c(O)cccc12)c1ccco1,4,17*,30*,6,3,2,mABHD4 conf=4
Cc1nn(-c2cccc(Cl)c2)c2c1C(c1ccncc1)C(C#N)=C(N)O2 (stereo not given),-6,20*,48*,5,31,8,mABHD4 conf=50*
O=C(c1ccncc1F)N1CCC(n2nnc3ncccc32)CC1,x,-4,4,0,x,x,
S=C(NCCCn1ccnc1)Nc1cccc(Cl)c1,7,20*,-1,-3,0,0,
Cc1ccc(N/N=C(\C#N)C(N)=S)c(C)c1,7,54*,5,0,0,0,
SMILES,TCR CD3 inh,SIAE primary,mABHD4 FP,PRMT1 inh,HTRA1 inhibitor,SIAE inh conf,others
COC(=O)[C@H](C)NC(=O)[C@@H]1CC=C[C@@H]2CCN(CCc3ccccc3)C(=O)[C@@H]21,x,-1,2,-3,x,x,
O=C(CCn1c2c(c3ccccc31)CCCC2)NNC(=O)c1cccc([N+](=O)[O-])c1,11,18*,6,-1,-1,7,
O=C(CSc1nc(=O)n(CCCN2CCOCC2)c2c1CCC2)Nc1ccc([N+](=O)[O-])cc1,-5,18*,6,-2,8,1,
COc1cc2ccc(=O)oc2c(O)c1O,11,26*,32*,5,11,15,mABHD4 conf=6
O=C(c1ccccc1)c1coc2c1C(=O)c1ccccc1C2=O,-6,-4,5,14,31,x,
C[C@@H]1[C@@H](O)C[C@@]2(C[C@H](O)c3ccccc3O2)O[C@H]1c1ccccc1,x,0,3,-1,x,x,
O=C(N/N=C/c1cccc(O)c1)c1ccc(NC(=O)C2CCCCC2)cc1,-7,-28,-15,2,-23,x,
COC(=O)Cc1c(O)ccn(CCc2c[nH]c3ccccc23)c1=O,6,0,2,-6,5,x,
O=C(NNS(=O)(=O)c1ccc([N+](=O)[O-])cc1)c1ccc2ccccc2c1O,-7,19*,31*,1,5,2,mABHD4 conf=21
CCOC(=O)c1sc2cc([N+](=O)[O-])cc(SCCO)c2c1N,-2,-1,6,0,6,x,
CC(C)CC(NC(=O)c1ccccc1)C(=O)N/N=C/c1ccco1 (stereo not given),6,-1,-2,-1,1,x,
CC1CCN(S(=O)(=O)c2ccc(F)c(C(=O)O)c2)CC1,-1,24*,-1,1,-6,1,
COc1ccccc1NC(=O)CN1CCN(CC(=O)Nc2ccc(Cl)c(C(F)(F)F)c2)CC1,6,-7,-6,-1,-33,x,
C=C(C)C(=O)Oc1ccc(N=Nc2ccc(C)cc2)ccc1=O,9,18*,50*,8,x,6,mABHD4 conf=59*
COC(=O)[C@]12CCCCC=C1N(Cc1ccc(OC)cc1)C(=O)[C@@H]2CC(=O)NCCc1ccccc1OC,x,1,-5,-1,x,x,
Nc1cccc(Nc2ccccc2)c1,4,6,-3,-5,15,x,
COc1ccc(CC(=O)Nc2nc3ccccc3[nH]2)cc1,2,2,-1,-8,0,x,
O=C(N/N=C/c1c(O)ccc2ccccc12)c1cccnc1,7,27*,30*,-6,31,-4,mABHD4 conf=32*
CCOc1ncccc1C(=O)N1CCN(S(=O)(=O)c2ccc3c(c2)OCCO3)CC1,8,22*,-2,-2,1,-3,
O=C(NC(=S)Nc1cccc2c(O)cccc12)c1ccccc1[N+](=O)[O-],11,23*,48*,10,8,-4,mABHD4 conf=-11
